{
  "source": "ChEMBL document CHEMBL4477194",
  "about": "“Royal Jelly Constituents Increase the Expression of Extracellular Superoxide Dismutase through Histone Acetylation in Monocytic THP-1 Cells” (J Nat Prod, 2016)",
  "key": {"[1]": {"tested_on": "THP-1", "assay": "Effect on HDAC1 mRNA expression in human THP1 cells at 1 mM after 24 hrs by RT-PCR method", "type": "functional, cell-based", "in_short": "(§1)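 THP-1 cells in RPMI 1640 with 10% heat-inactivated FCS, 37 °C, 5% CO2. Seeded 2.0 × 10^6 cells per 3.5 cm dish and treated 24 h, at 1 mM for the 1 mM lines and 100 μM for the 100 μM lines. RNA extracted in TRIzol, then real-time RT-PCR normalized to 18S rRNA. Means ± SD of three independent experiments; ANOVA with Bonferroni post hoc.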"}, "[2]": {"tested_on": "THP-1", "assay": "Effect on HDAC10 mRNA expression in human THP1 cells at 1 mM after 24 hrs by RT-PCR method", "type": "functional, cell-based", "in_short": "as §1"}, "[3]": {"target": "Histone deacetylase (Homo sapiens) (UniProt Q13547+O15379+Q9UBN7+Q92769+Q9UQL6+Q8WUI4+Q9BY41+Q96DB2+P56524+Q9UKV0+Q969S8)", "assay": "Inhibition of HDAC activity in human THP1 cells at 1 mM preincubated for 1 hr followed by substrate addition measured after 2 hrs by fluorescence assay relative to control", "type": "cell-based", "in_short": "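This is a cell-based HDAC assay. THP-1 cells at 5.0 × 10^4 cells/well were treated for 1 h, then HDAC substrate was added for 2 h at 37 °C. Lysis/developer solution followed for 15 min at 37 °C. Fluorescence was read at ex 365 nm / em 410–460 nm and compared with untreated cells; mean ± SD, n = 3 independent experiments.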"}, "[4]": {"tested_on": "THP-1", "assay": "Effect on HDAC2 mRNA expression in human THP1 cells at 1 mM after 24 hrs by RT-PCR method", "type": "functional, cell-based", "in_short": "as §1"}, "[5]": {"target": "Histone deacetylase 1 (Homo sapiens) (UniProt Q13547)", "sequence (Q13547 whole entry, the tested form may be a part)": "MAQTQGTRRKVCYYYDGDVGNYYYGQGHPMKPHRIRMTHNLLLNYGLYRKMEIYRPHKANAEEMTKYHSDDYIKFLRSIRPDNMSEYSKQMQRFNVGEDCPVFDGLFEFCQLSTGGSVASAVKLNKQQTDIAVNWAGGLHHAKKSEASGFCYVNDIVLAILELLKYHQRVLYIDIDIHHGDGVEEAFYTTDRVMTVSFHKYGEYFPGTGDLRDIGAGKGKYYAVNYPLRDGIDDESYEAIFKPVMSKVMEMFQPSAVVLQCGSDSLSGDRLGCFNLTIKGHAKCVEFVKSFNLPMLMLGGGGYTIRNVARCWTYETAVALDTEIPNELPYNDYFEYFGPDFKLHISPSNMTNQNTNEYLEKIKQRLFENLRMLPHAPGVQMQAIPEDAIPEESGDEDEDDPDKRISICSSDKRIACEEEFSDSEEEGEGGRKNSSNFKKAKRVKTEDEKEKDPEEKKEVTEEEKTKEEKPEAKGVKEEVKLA", "assay": "Upregulation of HDAC1 inhibition-mediated histone H4 acetylation-induced extracellular SOD expression in human THP1 cells at 1 mM after 12 hrs by chromatin immunoprecipitation method", "type": "cell-based", "in_short": "(§2)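 THP-1 cells (5 × 10^6) treated 12 h, at 1 mM or 100 μM per line. Cross-linked with formaldehyde 5 min at room temperature and chromatin sonicated to 150–800 bp. Immunoprecipitated overnight on protein G beads and washed in RIPA I/II and TE. Eluted with RNase A and proteinase K. EC-SOD promoter binding expressed as % of input.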"}, "[6]": {"tested_on": "THP-1", "assay": "Effect on Cu/Zn SOD mRNA expression in human THP1 cells at 1 mM after 24 hrs by RT-PCR method", "type": "functional, cell-based", "in_short": "(§3)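 THP-1 cells (RPMI 1640, 10% heat-inactivated FCS, 37 °C, 5% CO2) were seeded at 2.0 × 10^6 cells/dish and treated for 24 h. Cells were washed with cold PBS and lysed in TRIzol, then analysed by real-time RT-PCR normalized to 18S rRNA. Values are mean ± SD of three independent experiments, with ANOVA and Bonferroni tests.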"}, "[7]": {"target": "Histone deacetylase 1 (Homo sapiens) (UniProt Q13547)", "assay": "Inhibition of recombinant HDAC1 catalytic domain (unknown origin) using HDAC substrate at 1 mM preincubated for 1 hr followed by substrate addition measured after 30 mins by fluorescence assay relative to control", "in_short": "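Recombinant HDAC1 was mixed with compound in assay buffer, and the reaction was started with HDAC substrate for 30 min at 37 °C in the dark. Developer was then added for 15 min at room temperature. Fluorescence was read at ex 365 nm / em 410–460 nm and compared with untreated control; mean ± SD of three independent experiments.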"}, "[8]": {"tested_on": "THP-1", "assay": "Effect on HDAC4 mRNA expression in human THP1 cells at 1 mM after 24 hrs by RT-PCR method", "type": "functional, cell-based", "in_short": "as §1"}, "[9]": {"tested_on": "THP-1", "assay": "Effect on HDAC9 mRNA expression in human THP1 cells at 1 mM after 24 hrs by RT-PCR method", "type": "functional, cell-based", "in_short": "as §1"}, "[10]": {"species_on_record": "Homo sapiens", "assay": "Upregulation of HDAC1 inhibition/ERK signalling activation-mediated extracellular SOD mRNA expression in human THP1 cells at 1 mM after 24 hrs by RT-PCR method", "type": "cell-based", "in_short": "as §3"}, "[11]": {"target": "Histone deacetylase 1 (Homo sapiens) (UniProt Q13547)", "assay": "Inhibition of HDAC1 in human THP1 cells assessed as increase in histone H3 acetylation level at 1 mM after 12 hrs by Western blot analysis relative to control", "type": "cell-based", "in_short": "(§4)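 After 12 h treatment, THP-1 whole-cell extracts (20 μg protein) were run on 12% SDS-PAGE and transferred to PVDF. Membranes were blocked with 1% BSA in PBS and probed with anti-acetyl histone H3 or H4 primary antibodies (1:1000), then a biotin-conjugated secondary antibody (1:1000). Histone loading was checked by Coomassie staining.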"}, "[12]": {"tested_on": "THP-1", "assay": "Effect on HDAC5 mRNA expression in human THP1 cells at 1 mM after 24 hrs by RT-PCR method", "type": "functional, cell-based", "in_short": "as §1"}, "[13]": {"tested_on": "THP-1", "assay": "Effect on HDAC7 mRNA expression in human THP1 cells at 1 mM after 24 hrs by RT-PCR method", "type": "functional, cell-based", "in_short": "as §1"}, "[14]": {"tested_on": "THP-1", "assay": "Effect on HDAC6 mRNA expression in human THP1 cells at 1 mM after 24 hrs by RT-PCR method", "type": "functional, cell-based", "in_short": "as §1"}, "[15]": {"tested_on": "THP-1", "assay": "Effect on HDAC3 mRNA expression in human THP1 cells at 1 mM after 24 hrs by RT-PCR method", "type": "functional, cell-based", "in_short": "as §1"}, "[16]": {"target": "Histone deacetylase 1 (Homo sapiens) (UniProt Q13547)", "assay": "Upregulation of HDAC1 inhibition-mediated histone H3 acetylation-induced extracellular SOD expression in human THP1 cells at 1 mM after 12 hrs by chromatin immunoprecipitation method", "type": "cell-based", "in_short": "as §2"}, "[17]": {"tested_on": "THP-1", "assay": "Effect on HDAC8 mRNA expression in human THP1 cells at 1 mM after 24 hrs by RT-PCR method", "type": "functional, cell-based", "in_short": "as §1"}, "[18]": {"target": "Histone deacetylase 1 (Homo sapiens) (UniProt Q13547)", "assay": "Inhibition of HDAC1 in human THP1 cells assessed as increase in histone H4 acetylation level at 1 mM after 12 hrs by Western blot analysis relative to control", "type": "cell-based", "in_short": "as §4"}, "[19]": {"species_on_record": "Homo sapiens", "assay": "Upregulation of HDAC1 inhibition/ERK signalling activation-mediated extracellular SOD protein expression in human THP1 cells at 1 mM after 24 hrs by ELISA", "type": "cell-based", "in_short": "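EC-SOD protein content was measured by ELISA in THP-1 cells after 24 h treatment, with cells collected in PBS. Cells were cultured in RPMI 1640 with 10% heat-inactivated FCS at 37 °C and 5% CO2. Values are mean ± SD of three independent experiments, compared against untreated cells.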"}, "[20]": {"tested_on": "THP-1", "assay": "Upregulation of Mn SOD mRNA expression in human THP1 cells at 1 mM after 24 hrs by RT-PCR method", "type": "functional, cell-based", "in_short": "as §3"}},
  "note": "Calls of active or inactive are those of the source. The calls are words filed in the database; no cut-off is given here.",
  "data": [
    {"smiles": "O=C(O)CCCCCCCCC(=O)O", "values": [
      {"measurement": "Activity", "setting": "[1]", "value": "inactive"},
      {"measurement": "Activity", "setting": "[2]", "value": "inactive"},
      {"measurement": "inhibition", "setting": "[3]", "value": 20, "unit": "%"},
      {"measurement": "Activity", "setting": "[4]", "value": "inactive"},
      {"measurement": "Activity", "setting": "[5]", "value": "Active"},
      {"measurement": "Activity", "setting": "[6]", "value": "inactive"},
      {"measurement": "inhibition", "setting": "[7]", "value": 50, "unit": "%"},
      {"measurement": "Activity", "setting": "[8]", "value": "inactive"},
      {"measurement": "Activity", "setting": "[9]", "value": "inactive"},
      {"measurement": "Activity", "setting": "[10]", "value": "Active"},
      {"measurement": "fold change (FC)", "setting": "[11]", "value": 1.24},
      {"measurement": "Activity", "setting": "[12]", "value": "inactive"},
      {"measurement": "Activity", "setting": "[13]", "value": "inactive"},
      {"measurement": "Activity", "setting": "[14]", "value": "inactive"},
      {"measurement": "Activity", "setting": "[15]", "value": "inactive"},
      {"measurement": "Activity", "setting": "[16]", "value": "inactive"},
      {"measurement": "Activity", "setting": "[17]", "value": "inactive"},
      {"measurement": "fold change (FC)", "setting": "[18]", "value": 2.24},
      {"measurement": "Activity", "setting": "[19]", "value": "Active"},
      {"measurement": "Activity", "setting": "[20]", "value": "Active"}
    ]}
  ]
}
